Rpn11 inh: blocks the human proteasome subunit Rpn11 | O00487 | human 26S proteasome, Ub4-pepOG fluorescence polarization; 20S core pre-blocked with epoxomicin | inhibition, % at 20 µM | 360,000 compounds, 0.59% hits | AID 588493;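 active means inhibition at 20 µM, scaled to each plate's controls, above about 33%, limit read from the data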
Target sequence (O00487 whole entry, looked up): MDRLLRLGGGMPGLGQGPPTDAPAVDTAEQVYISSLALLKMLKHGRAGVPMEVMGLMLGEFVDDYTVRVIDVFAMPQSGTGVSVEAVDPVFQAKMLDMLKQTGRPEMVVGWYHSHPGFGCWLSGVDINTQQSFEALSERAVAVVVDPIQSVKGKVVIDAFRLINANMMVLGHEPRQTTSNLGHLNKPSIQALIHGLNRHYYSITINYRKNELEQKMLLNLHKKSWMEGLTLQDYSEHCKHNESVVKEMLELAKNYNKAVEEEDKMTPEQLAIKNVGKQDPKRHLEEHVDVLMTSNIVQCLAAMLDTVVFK
TPT1 inh: C. albicans TPT1 enzyme inhibition; recombinant caTPT1, FP RNA substrate dephosphorylation; inhibition, % at 5 µM; 300,000 compounds, 0.81% hits; AID 1962;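 active means inhibition above the mean of all tested compounds plus 3 SD, set per screening campaign, cut at about 24% in these data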
HNF4A DNA FP: change in binding of human HNF4 alpha to DNA. P41235. HNF4a-FITC DNA binding, fluorescence polarization, 1 h. activity change, % at 10 µM. 360,000 compounds, 0.3% hits; in the data active means activity change above about 30%, passing the limit was not always enough
SENP1 inh: blocks the human SENP1 SUMO protease catalytic domain. inhibition, % at 10 µM. Q9P0U3. recombinant SENP1 catalytic domain, CyPet-SUMO1-YPet FRET cleavage. 360,000 compounds, 0.21% hits;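 active means inhibition at least 30% at 10 µM, raw YFP signal under a set limit, fluorescence ratio 0.5 to 1.5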
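Test system: recombinant human SENP1 catalytic domain, His6-tagged / Medium: pH 8 Tris buffer with EDTA, NaCl, BME, BSA, NP40, catalase / Also added: SUMO1 FRET substrate flanked by Cypet and Ypet, 25 nM / Times: 50 min reaction at room temperature / Signal: FRET, CFP and YFP emission / Control set: no-enzyme low control and enzyme-plus-DMSO high control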
CSN inh: CSN deneddylation inhibition | Purified CSN, SCF-Nedd8-OG deneddylation, fluorescence polarization | Q92905 | 360,000 compounds, 0.38% hits | inhibition, % at 12.5 µM;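 active means pattern-corrected inhibition above about 35%, with an unprinted fluorescence ratio check between 0.5 and 1.5, limit read from the data, passing the limit was not always enough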
Target sequence (Q92905 whole entry, looked up, one chain of several): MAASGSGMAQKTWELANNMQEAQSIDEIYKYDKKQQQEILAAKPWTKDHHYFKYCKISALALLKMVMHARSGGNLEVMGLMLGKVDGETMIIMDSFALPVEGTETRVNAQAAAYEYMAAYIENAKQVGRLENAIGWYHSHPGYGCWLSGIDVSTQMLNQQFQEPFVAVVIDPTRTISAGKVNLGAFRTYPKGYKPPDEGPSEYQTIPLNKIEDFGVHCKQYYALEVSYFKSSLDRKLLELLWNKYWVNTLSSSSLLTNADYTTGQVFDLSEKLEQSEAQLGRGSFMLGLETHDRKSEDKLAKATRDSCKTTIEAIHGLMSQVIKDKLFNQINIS
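Assay system: HEK293T-derived human Csn5 enzyme; quantity: 0.24 nM enzyme; medium: Tris/NaCl/DTT buffer, pH 7.5; also added: substrate SCFSkp2-Nedd8OG, 10 nM; doses: 12.5 µM compound; schedule: 90 min reaction at room temperature; signal: FP; read-out: % inhibition of substrate cleavage by Csn5; benchmarks: substrate-only high control, full reaction low control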
ATG4B inhibitor: ATG4B (human) cysteine protease inhibition; Q9Y4P1; ATG4B cleavage of LC3-PLA2, NBD-HPC fluorescence, 1 h; inhibition, % at 8.33 µM; 340,000 compounds, 0.51% hits; AID 504462; in the data active means inhibition above about 40%
caTPT1 confirm: TPT1 (C. albicans) inhibition, confirmation; shares compounds with TPT1 inh; recombinant caTPT1, fluorescence polarization, RNase T1 coupled; inhibition, % at 5 µM; 2,400 compounds, 74% hits; AID 2149;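 active means inhibition above the primary screen limit, the mean inhibition of all tested compounds plus 3 SD, cut at about 25% in these data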
RNase T1 counter: counter-screen for TPT1 inhibitors: inhibitors of Aspergillus oryzae RNase T1. shares compounds with TPT1 inh. RNase T1 cleavage, fluorescence polarization, 1536-well. inhibition, % at 5 µM. 2,400 compounds, 83% hits. AID 2153;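 active means inhibition above the solvent-only control well mean plus 3 SD, limit set per screening run, cut at about 23% in these data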;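 further: inhibitors block cleavage so intact labeled substrate keeps polarization high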
Numbers stand for hits. The list is not random: actives were taken first. Their share in the collection is about 2%.

Screening O=[N+]([O-])c1cccc(C2NCC(c3ccccc3Cl)c3c2[nH]c2ccccc32)c1 (stereo not given) returned Rpn11 inh inactive, TPT1 inh 131, HNF4A DNA FP inactive, SENP1 inh inactive, CSN inh inactive, ATG4B inhibitor inactive, caTPT1 confirm inactive and RNase T1 counter inactive.
`c1ccc(-c2cn3nc(-c4ccccc4)c(-c4ccccc4)nc3n2)cc1` gave Rpn11 inh inactive, TPT1 inh 34, HNF4A DNA FP inactive, SENP1 inh inactive, CSN inh inactive, ATG4B inhibitor inactive, caTPT1 confirm 44 and RNase T1 counter 51.
Cc1oc(C)c2c(=O)ccc3c(c12)OC(N)=C(C#N)C3c1ccccc1Cl (stereo not given) was read as TPT1 inh 29, HNF4A DNA FP inactive, SENP1 inh inactive, CSN inh inactive, ATG4B inhibitor inactive, caTPT1 confirm 48 and RNase T1 counter 56.
For Cc1ccc(N=C2NC(=O)/C(=C/c3cn(C)c4ccccc34)S2)cc1C the results were TPT1 inh 116.8, HNF4A DNA FP 65.3, SENP1 inh inactive, CSN inh inactive, ATG4B inhibitor inactive, caTPT1 confirm 121.1 and RNase T1 counter 125.0.
`Oc1ccc(N=Nc2n[nH]c(-c3ccccc3)n2)cc1` gave Rpn11 inh inactive, TPT1 inh inactive, HNF4A DNA FP inactive, SENP1 inh inactive, CSN inh inactive and ATG4B inhibitor inactive.
CCOC(=O)N1CCN(C(=S)NC(=O)c2ccc(F)c(F)c2)CC1 was read as Rpn11 inh inactive, TPT1 inh inactive, HNF4A DNA FP inactive, SENP1 inh inactive, CSN inh inactive and ATG4B inhibitor inactive.
`COc1cc2c(C)nc3c(c(C)nn3-c3ccccc3)c2cc1OC` gave Rpn11 inh inactive, TPT1 inh inactive, HNF4A DNA FP inactive, SENP1 inh inactive, CSN inh inactive and ATG4B inhibitor inactive.
Cc1nnc(N2CCOCC2)c2nn(-c3cccc(Cl)c3)c(C)c12 was read as TPT1 inh 28, HNF4A DNA FP inactive, SENP1 inh inactive, CSN inh inactive, ATG4B inhibitor inactive, caTPT1 confirm 69 and RNase T1 counter 76.
For CCn1c(C(C)NC(=O)c2cccc(C)c2)n[nH]c1=S (stereo not given) the results were Rpn11 inh inactive, TPT1 inh inactive, HNF4A DNA FP inactive, SENP1 inh inactive, CSN inh inactive and ATG4B inhibitor inactive.
`CCN1c2ccc(S(=O)(=O)N3CCOCC3)cc2N(Cc2ccc(OC)cc2)C1C` (stereo not given) gave Rpn11 inh inactive, TPT1 inh 32, HNF4A DNA FP inactive, SENP1 inh inactive, CSN inh inactive, ATG4B inhibitor inactive, caTPT1 confirm 48 and RNase T1 counter 59.
`CC(=O)c1sc2nc(CSc3nnnn3-c3ccccc3)[nH]c(=O)c2c1C` gave TPT1 inh 71, HNF4A DNA FP 38, SENP1 inh inactive, CSN inh 46, ATG4B inhibitor inactive, caTPT1 confirm 69 and RNase T1 counter 81.
Screening Cc1cc(-c2ccc([N+](=O)[O-])cc2)nc2ccccc12 returned Rpn11 inh inactive, TPT1 inh inactive, HNF4A DNA FP inactive, SENP1 inh inactive, CSN inh inactive and ATG4B inhibitor inactive.
`Cc1ccc2nc(N/N=C\c3ccc([N+](=O)[O-])o3)nc(-c3ccccc3)c2c1` gave Rpn11 inh inactive, TPT1 inh 52, HNF4A DNA FP inactive, SENP1 inh inactive, CSN inh inactive, ATG4B inhibitor inactive, caTPT1 confirm 49 and RNase T1 counter 44.
`CN(C)c1ccc(/C=C2\CCCc3c2nc2ccccc2c3C(=O)O)cc1` gave Rpn11 inh inactive, TPT1 inh 25, HNF4A DNA FP inactive, SENP1 inh inactive, CSN inh inactive, ATG4B inhibitor inactive, caTPT1 confirm 28 and RNase T1 counter 39.
O/C(=C\c1ccc2ccccc2n1)c1ccc(O)cc1O was read as TPT1 inh 98, HNF4A DNA FP 65, SENP1 inh inactive, CSN inh inactive, ATG4B inhibitor inactive, caTPT1 confirm 110 and RNase T1 counter 108.
CN(C)S(=O)(=O)c1ccc(Cl)c(C(=O)OCC(=O)NC(=O)c2cccn2C)c1 was read as Rpn11 inh inactive, TPT1 inh 125.0, HNF4A DNA FP inactive, SENP1 inh inactive, CSN inh inactive, ATG4B inhibitor inactive, caTPT1 confirm inactive and RNase T1 counter inactive.
For FC(F)(F)c1cc(-c2ccco2)nc(NCc2ccccc2)n1 the results were Rpn11 inh inactive, TPT1 inh inactive, HNF4A DNA FP inactive, SENP1 inh inactive, CSN inh inactive and ATG4B inhibitor inactive.
`CCCCC(=O)NC(=S)Nc1cccc(Cl)c1N1CCCCC1` gave Rpn11 inh inactive, TPT1 inh inactive, HNF4A DNA FP inactive, SENP1 inh inactive, CSN inh inactive and ATG4B inhibitor inactive.
CCN1/C(=C/c2cccc[n+]2C)Sc2ccc(OC)cc21 was read as Rpn11 inh inactive, TPT1 inh inactive, HNF4A DNA FP inactive, SENP1 inh inactive, CSN inh inactive and ATG4B inhibitor inactive.
CS(=O)(=O)c1ccc(Nc2nc(C(N)c3ccccc3)cs2)cc1 (stereo not given) was read as Rpn11 inh inactive, HNF4A DNA FP inactive, SENP1 inh inactive and CSN inh inactive.
Screening Cc1nn(C)cc1-c1cc(C(=O)O)c2ccccc2n1 returned Rpn11 inh inactive, TPT1 inh inactive, HNF4A DNA FP inactive, SENP1 inh inactive, CSN inh inactive and ATG4B inhibitor inactive.
For Cc1ccccc1-n1c(SCc2c(C)noc2C)nnc1-c1ccncc1 the results were Rpn11 inh inactive, TPT1 inh 33, HNF4A DNA FP inactive, SENP1 inh inactive, CSN inh inactive, ATG4B inhibitor inactive, caTPT1 confirm inactive and RNase T1 counter inactive.
Screening CC(=O)C1=NN(c2ccccc2)C(c2ccc3c(c2)OCO3)N1c1ccccc1 (stereo not given) returned Rpn11 inh inactive, TPT1 inh 27, HNF4A DNA FP inactive, SENP1 inh inactive, CSN inh inactive, ATG4B inhibitor inactive, caTPT1 confirm 46 and RNase T1 counter 59.
For COC[C@@H]1CCCN1c1ccc2c(c1)O[C@H](COCc1ccccc1)CN([C@@H](C)c1ccccc1)S2(=O)=O the results were HNF4A DNA FP inactive, SENP1 inh inactive and CSN inh inactive.
